Measured values published in ChEMBL document CHEMBL5329174, “Discovery of benzoxazole-thiazolidinone hybrids as promising antibacterial agents against Staphylococcus aureus and Enterococcus species” (RSC Med Chem, 2023).
≈ marks a conversion by molar mass, not a printed value.

What was measured:
Staphylococcus aureus [1] = experiment: Antibacterial activity against methicilin-resistant Staphylococcus aureus NRS 194 assessed as reduction in bacterial growth; assay type: functional
How it was run: (§1)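 CLSI broth microdilution in cation-supplemented Mueller–Hinton broth II. Starter cultures were grown overnight at 37 °C with shaking from a single MHA colony, then diluted by OD600 to ~10^6 CFU/mL. Compounds came from 10 mg/mL DMSO stocks and were tested two-fold from 64 to 0.5 mg/L. Plates were incubated 37 °C for 18–24 h. MIC was taken as the lowest concentration with no visible growth. Three independent runs, each in duplicate.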

Staphylococcus aureus [2] = experiment: Antibacterial activity against Staphylococcus aureus ATCC 29213 assessed as reduction in bacterial growth; assay type: functional
How it was run: (§2)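 CLSI broth microdilution in cation-supplemented Mueller–Hinton broth II; overnight starter cultures (37 °C, shaking, 18–24 h) adjusted by OD600 to ~10^6 CFU/mL. Compounds dosed from DMSO stocks (10 mg/mL stock) as two-fold dilutions, 64–0.5 mg/L. Plates held 37 °C, 18–24 h. MIC = lowest concentration without visible growth. Three independent runs, each in duplicate.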

Enterococcus faecalis [3] = experiment: Antibacterial activity against vancomycin-susceptible Enterococcus faecalis NR 31887 assessed as inhibition of bacterial growth incubated for 18 to 24 hrs by broth microdilution assay; assay type: functional; settings: time 18-24 hrs; how it was run: as §2
Staphylococcus aureus [4] = experiment: Bactericidal activity against Staphylococcus aureus ATCC 29213 incubated for 24 hrs by time-kill assay; assay type: functional, organism-based
How it was run: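 Time-kill: S. aureus ATCC 29213 at ~10^6 CFU/mL in MHBII, exposed to 1× and 10× MIC, 37 °C with shaking for 24 h. Surviving CFU/mL plotted over time; mean of replicate experiments in duplicate.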

Enterococcus faecium [5] = experiment: Antibacterial activity against vancomycin-resistant Enterococcus faecium NR 31912 assessed as inhibition of bacterial growth
Klebsiella pneumoniae = experiment: Antibacterial activity against Klebsiella pneumoniae BAA-1705 assessed as reduction in bacterial growth; assay type: functional; how it was run: as §2
Staphylococcus aureus [6] = experiment: Antibacterial activity against vancomycin-resistant Staphylococcus aureus VRS 1 assessed as reduction in bacterial growth; assay type: functional; how it was run: as §1
Enterococcus faecalis [7] = experiment: Antibacterial activity against vancomycin-susceptible Enterococcus faecalis NR 31888 assessed as inhibition of bacterial growth incubated for 18 to 24 hrs by broth microdilution assay; assay type: functional; settings: time 18-24 hrs; how it was run: as §2
Enterococcus faecalis [8] = experiment: Antibacterial activity against vancomycin-susceptible Enterococcus faecalis NR 31886 assessed as inhibition of bacterial growth incubated for 18 to 24 hrs by broth microdilution assay; assay type: functional; settings: time 18-24 hrs; how it was run: as §2
Staphylococcus aureus [9] = experiment: Antibacterial activity against methicilin-resistant Staphylococcus aureus NRS 198 assessed as reduction in bacterial growth; assay type: functional; how it was run: as §1
Escherichia coli = experiment: Antibacterial activity against Escherichia coli ATCC 25922 assessed as reduction in bacterial growth; assay type: functional; how it was run: as §2
Staphylococcus aureus [10] = experiment: Antibacterial activity against methicilin-resistant Staphylococcus aureus NRS 129 assessed as reduction in bacterial growth; assay type: functional; how it was run: as §1
Pseudomonas aeruginosa = experiment: Antibacterial activity against Pseudomonas aeruginosa ATCC 27853 assessed as reduction in bacterial growth; assay type: functional; how it was run: as §2
Staphylococcus aureus [11] = experiment: Antibacterial activity against methicilin-resistant Staphylococcus aureus NRS 119 assessed as reduction in bacterial growth; assay type: functional; how it was run: as §1
Staphylococcus aureus [12] = experiment: Antibacterial activity against methicilin-resistant Staphylococcus aureus NRS 191 assessed as reduction in bacterial growth; assay type: functional; how it was run: as §1
Enterococcus faecium [13] = experiment: Antibacterial activity against vancomycin-resistant Enterococcus faecium NR 31903 assessed as inhibition of bacterial growth
Enterococcus faecalis [14] = experiment: Antibacterial activity against vancomycin-susceptible Enterococcus faecalis NR 31884 assessed as inhibition of bacterial growth incubated for 18 to 24 hrs by broth microdilution assay; assay type: functional; settings: time 18-24 hrs; how it was run: as §2
Acinetobacter baumannii = experiment: Antibacterial activity against Acinetobacter baumannii BAA-1605 assessed as reduction in bacterial growth; assay type: functional; how it was run: as §2
Staphylococcus aureus [15] = experiment: Antibacterial activity against vancomycin-resistant Staphylococcus aureus VRS 12 assessed as reduction in bacterial growth; assay type: functional; how it was run: as §1
Enterococcus faecalis [16] = experiment: Antibacterial activity against vancomycin-susceptible Enterococcus faecalis NR 31885 assessed as inhibition of bacterial growth incubated for 18 to 24 hrs by broth microdilution assay; assay type: functional; settings: time 18-24 hrs; how it was run: as §2
Staphylococcus aureus [17] = experiment: Antibacterial activity against methicilin-resistant Staphylococcus aureus NRS 100 assessed as reduction in bacterial growth; assay type: functional; how it was run: as §1
[18] = Selectivity index, ratio of CC50 for cytotoxicity against african green monkey Vero cells assessed as reduction in cell viability to MIC for antibacterial activity against Staphylococcus aureus ATCC 29213 assessed as reduction in bacterial growth; assay type: toxicity, cell-based; settings: read-out: Selectivity Index
Staphylococcus aureus [19] = experiment: Antibacterial activity against methicilin-resistant Staphylococcus aureus NRS 186 assessed as reduction in bacterial growth; assay type: functional; how it was run: as §1
[20] = Cytotoxicity against african green monkey Vero cells assessed as reduction in cell viability incubated for 72 hrs by MTT assay; assay type: toxicity, cell-based; settings: chlorocebus sabaeus
How it was run: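 Vero (ATCC CCL-81) cells seeded at ~10^3 per well, 37 °C, 5% CO2. After 24 h, compound added at 100–12.5 μg/mL for 72 h. MTT then given for 4 h at 37 °C, formazan dissolved in DMSO, absorbance read at 540 nm. CC50 taken as the concentration giving 50% viability loss; doxorubicin as positive control; triplicate.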

Staphylococcus aureus [21] = experiment: Antibacterial activity against vancomycin-resistant Staphylococcus aureus VRS 4 assessed as reduction in bacterial growth; assay type: functional; how it was run: as §1
Staphylococcus aureus [22] = experiment: Antibacterial activity against methicilin-resistant Staphylococcus aureus NRS 193 assessed as reduction in bacterial growth; assay type: functional; how it was run: as §1
Enterococcus faecium [23] = experiment: Antibacterial activity against vancomycin-resistant Enterococcus faecium NR 31909 assessed as inhibition of bacterial growth
Staphylococcus aureus [24] = experiment: Antibacterial activity against methicilin-resistant Staphylococcus aureus NRS 192 assessed as reduction in bacterial growth; assay type: functional; how it was run: as §1

Compound	MIC (Staphylococcus aureus [1]) [µg/mL]	MIC (Staphylococcus aureus [2]) [µg/mL]	MIC (Enterococcus faecalis [3]) [µg/mL]	MIC (Enterococcus faecium [5]) [µg/mL]	MIC (Klebsiella pneumoniae) [µg/mL]	MIC (Staphylococcus aureus [6]) [µg/mL]	MIC (Enterococcus faecalis [7]) [µg/mL]	MIC (Enterococcus faecalis [8]) [µg/mL]	MIC (Staphylococcus aureus [9]) [µg/mL]	MIC (Escherichia coli) [µg/mL]	MIC (Staphylococcus aureus [10]) [µg/mL]	MIC (Pseudomonas aeruginosa) [µg/mL]	MIC (Staphylococcus aureus [11]) [µg/mL]	MIC (Staphylococcus aureus [12]) [µg/mL]	MIC (Enterococcus faecium [13]) [µg/mL]	MIC (Enterococcus faecalis [14]) [µg/mL]	MIC (Acinetobacter baumannii) [µg/mL]	MIC (Staphylococcus aureus [15]) [µg/mL]	MIC (Enterococcus faecalis [16]) [µg/mL]	MIC (Staphylococcus aureus [17]) [µg/mL]	also measured
O=C1N/C(=N\c2nc3ccccc3o2)S/C1=C\c1cc(Br)ccc1O	1 (≈ 2.4 µM)	1 (≈ 2.4 µM)	2 (≈ 4.8 µM)	0.125 (≈ 0.3 µM)	> 64	1 (≈ 2.4 µM)	4 (≈ 9.61 µM)	4 (≈ 9.61 µM)	1 (≈ 2.4 µM)	> 64	0.5 (≈ 1.2 µM)	> 64	1 (≈ 2.4 µM)	0.5 (≈ 1.2 µM)	1 (≈ 2.4 µM)	4 (≈ 9.61 µM)	> 64	0.5 (≈ 1.2 µM)	4 (≈ 9.61 µM)	0.5 (≈ 1.2 µM)	Activity (Staphylococcus aureus [4]): Dose-Dependent Effect; selectivity ratio [18]: > 20; MIC (Staphylococcus aureus [19]): 0.5 µg/mL (≈ 1.2 µM); CC50 at 72 h [20]: > 20 µg/mL; MIC (Staphylococcus aureus [21]): 1 µg/mL (≈ 2.4 µM); MIC (Staphylococcus aureus [22]): 1 µg/mL (≈ 2.4 µM); MIC (Enterococcus faecium [23]): 0.125 µg/mL (≈ 0.3 µM); MIC (Staphylococcus aureus [24]): 1 µg/mL (≈ 2.4 µM)
COc1cc(/C=C2\S/C(=N/c3nc4ccccc4o3)NC2=O)ccc1O	4 (≈ 10.9 µM)	2 (≈ 5.44 µM)	16 (≈ 43.6 µM)	0.25 (≈ 0.68 µM)	> 64	4 (≈ 10.9 µM)	16 (≈ 43.6 µM)	16 (≈ 43.6 µM)	4 (≈ 10.9 µM)	> 64	4 (≈ 10.9 µM)	> 64	4 (≈ 10.9 µM)	2 (≈ 5.44 µM)	4 (≈ 10.9 µM)	16 (≈ 43.6 µM)	> 64	2 (≈ 5.44 µM)	16 (≈ 43.6 µM)	2 (≈ 5.44 µM)	selectivity ratio [18]: > 20; MIC (Staphylococcus aureus [19]): 2 µg/mL (≈ 5.44 µM); CC50 at 72 h [20]: > 40 µg/mL; MIC (Staphylococcus aureus [21]): 4 µg/mL (≈ 10.9 µM); MIC (Staphylococcus aureus [22]): 4 µg/mL (≈ 10.9 µM); MIC (Enterococcus faecium [23]): 0.25 µg/mL (≈ 0.68 µM); MIC (Staphylococcus aureus [24]): 4 µg/mL (≈ 10.9 µM)
O=C1N/C(=N\c2nc3ccccc3o2)S/C1=C\c1cccc(O)c1	2 (≈ 5.93 µM)	2 (≈ 5.93 µM)	8 (≈ 23.7 µM)	0.25 (≈ 0.741 µM)	> 64	2 (≈ 5.93 µM)	16 (≈ 47.4 µM)	16 (≈ 47.4 µM)	2 (≈ 5.93 µM)	> 64	2 (≈ 5.93 µM)	> 64	2 (≈ 5.93 µM)	2 (≈ 5.93 µM)	4 (≈ 11.9 µM)	16 (≈ 47.4 µM)	> 64	2 (≈ 5.93 µM)	16 (≈ 47.4 µM)	1 (≈ 2.96 µM)	selectivity ratio [18]: > 20; MIC (Staphylococcus aureus [19]): 1 µg/mL (≈ 2.96 µM); CC50 at 72 h [20]: > 40 µg/mL; MIC (Staphylococcus aureus [21]): 2 µg/mL (≈ 5.93 µM); MIC (Staphylococcus aureus [22]): 2 µg/mL (≈ 5.93 µM); MIC (Enterococcus faecium [23]): 0.25 µg/mL (≈ 0.741 µM); MIC (Staphylococcus aureus [24]): 2 µg/mL (≈ 5.93 µM)
